An excerpt weighted towards active compounds, which were near 0.72% of everything screened.
hIAP activ = human IAP activation; activation factor at 10 µM; AID 2524; P09923; actives 0.16% (n = 330,000); purified human IAP, CDP-Star luminescence, 30 min; stronger effect = higher value; 1 = vehicle-only enzyme, 0 = enzyme-free background;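 active means activation factor of the enzyme at least 2-fold when tested at 20 µM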
Target sequence (P09923 whole entry, looked up): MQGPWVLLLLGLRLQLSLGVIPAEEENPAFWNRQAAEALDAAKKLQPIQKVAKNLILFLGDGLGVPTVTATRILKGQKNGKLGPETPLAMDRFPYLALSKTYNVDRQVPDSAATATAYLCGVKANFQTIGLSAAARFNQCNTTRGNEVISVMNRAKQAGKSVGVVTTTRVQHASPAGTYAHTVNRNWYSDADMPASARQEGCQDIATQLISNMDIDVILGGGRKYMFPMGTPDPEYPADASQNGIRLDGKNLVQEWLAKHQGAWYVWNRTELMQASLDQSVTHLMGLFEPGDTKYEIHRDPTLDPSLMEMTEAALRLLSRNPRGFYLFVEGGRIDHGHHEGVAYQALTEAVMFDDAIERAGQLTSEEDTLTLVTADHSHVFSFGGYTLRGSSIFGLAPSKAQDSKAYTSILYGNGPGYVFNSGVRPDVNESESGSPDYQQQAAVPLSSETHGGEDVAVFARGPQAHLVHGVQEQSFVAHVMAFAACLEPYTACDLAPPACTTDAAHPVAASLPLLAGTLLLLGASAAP
bIAP inh = intestinal alkaline phosphatase (bovine) inhibition | purified bovine IAP, CDP-star luminescence, 30 min | inhibition, % at 20 µM | 190,000 tested, under 10 active | AID 1019;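 active means over 50% inhibition of intestinal alkaline phosphatase at 20 µM in the single-dose screen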
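System: Purified bovine intestinal alkaline phosphatase (IAP) enzyme | Input: IAP diluted 1/65,000,000 in the well | Also added: CDP-star chemiluminescent phosphatase substrate, 30 µM final | Dosing: 20 µM single dose | Times: Enzyme reaction for 30 min at room temperature | Detection: Luminescence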
bIAP activator = increases bovine intestinal alkaline phosphatase activity; purified bovine IAP, CDP-star luminescence, 30 min; stronger effect = higher value; fold of DMSO-control signal, blank-subtracted; AID 1016; activation factor at 20 µM; actives 0.17% (n = 200,000);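 active means activation factor of 2 or more at 20 µM, a signal rise over negative controls twice the positive control's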
mIAP activ = mouse IAP activation; muIAP, CDP-Star luminescence, 30 min; stronger effect = higher value; 1 = vehicle-only enzyme signal, 0 = enzyme-free wells; activation factor at 10 µM; actives 0.24% (n = 330,000); AID 2805;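 active means activation factor of at least 2 at 20 µM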
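Assay system: mouse IAP enzyme; Reagent: CDP-Star chemiluminescent phosphatase substrate; Compound: DMSO-dissolved test compounds; Incubation: 30 min, room temperature; Technique: luminescence from enzymatic CDP-Star hydrolysis; Controls: DMSO-only wells and no-enzyme negative control.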
mIAP block = blocks mouse intestinal alkaline phosphatase; purified mouse IAP, CDP-Star luminescence, 30 min; inhibition, % at 10 µM; actives 0.2% (n = 330,000); AID 2806;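 active means inhibition of at least 40% at 10 µM in the primary screen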
hIAP inh = human IAP inhibition | actives 0.12% (n = 330,000) | purified IAP, CDP-Star luminescence, 30 min | inhibition, % at 10 µM | P09923;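 active means inhibition reaching a set limit with compound at 10 µM in the primary screen, cut at about 35% in these data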
Of the large screens only hits and unclear results are named; the others gave an inactive call.

O=C(Nc1cccc(F)c1)NC1CC2CCCC(C1)N2C1CC1 (centres undefined)	none
COc1ccccc1CNS(=O)(=O)c1c(C)[nH]c(C)c1C(=O)N1CCCC1	none (no result: bIAP inh, bIAP activator)
CCc1ccc(C(C(=O)NCc2ccc(OC)cc2)N(CCOC)C(=O)Cc2cccs2)cc1 (centres undefined)	none
COc1ccc(C2(c3ccc(OC)cc3)NC(=O)N(CC(=O)Nc3ccc(OC)c(OC)c3)C2=O)cc1	none (no result: bIAP inh, bIAP activator)
NC(=O)COc1ccc(-c2noc(COc3ccccc3[N+](=O)[O-])n2)cc1	none
CC1CCN(C(=O)CNC(=O)c2ccc(Br)o2)CC1	none (no result: bIAP inh, bIAP activator)
CCCCNC(=S)Nc1ccc(Cl)cc1	none
CCn1c(C(O)c2ccc3c(c2)OCO3)nc2ccccc21 (centres undefined)	bIAP activator 2.5
CC1CCCC(NC(=S)Nc2cccc(S(=O)(=O)N(C)C)c2)C1C (centres undefined)	mIAP activ 4.92
Cc1cc(C)cc(OCC(=O)Nc2ccccc2N2CCCCC2)c1	none
O=C(Nc1ccc(Cl)cc1)Nc1ccc(-c2cnco2)cc1	mIAP activ 2 (no result: bIAP inh, bIAP activator)
CCOC(=O)C1(CC2CCCCO2)CCN(C(=O)Nc2cccc(SC)c2)CC1 (centres undefined)	mIAP activ 2.4
COc1ccc(OCC(=O)N2CCN(C(=O)COc3ccc(Br)cc3)CC2)cc1	mIAP block 74
C=CCN1C(=O)/C(=c2\sc3nc(=O)c(Cc4ccc(OC)c(OC)c4)nn3c2=O)c2ccccc21	none (no result: bIAP inh, bIAP activator)
COc1ccc(C=NNc2ccc([N+](=O)[O-])cc2S(=O)(=O)Nc2ccccc2C(=O)O)cc1OC	mIAP block 42 (no result: bIAP inh, bIAP activator)
Cc1nc2cc(NC(=O)Nc3ccc(Br)cc3)ccc2o1	mIAP activ 2
CCCCSCCCNC(=O)Nc1ccc(C)c(C)c1	mIAP activ 2.7
COc1ccc(-c2nn(C)c3sc(C(=O)NCc4ccco4)cc23)cc1OC	bIAP activator 3.5
COc1ccccc1CNC(=O)[C@H](C)NC(=O)C1CCN(C(=O)[C@@H](N)C(C)C)CC1	none (no result: bIAP inh, bIAP activator)
COc1cccc(CN2CC(C(=O)NCc3cnn(C)c3)CCC2=O)c1 (centres undefined)	none (no result: bIAP inh, bIAP activator)
CC(C)(C)c1ccc(COC(=O)Nc2ccc(F)cc2)cc1	none
O=C(O)COc1ccccc1Cc1ccccc1	none
CC(C)c1ccc(NC(=S)NCc2ccc3c(c2)OCO3)cc1	mIAP activ 2.5
O=C(CCC1CCCCC1)Nc1ncn[nH]1	bIAP activator 2.3
COc1cc2c(cc1OC)C(C(=O)Nc1ccc3c(c1)OCCO3)C1c3ccccc3CCN1C2=O (centres undefined)	bIAP activator 2.5
CC(=O)c1c(Cl)nc2ccc(Br)cc2c1-c1ccccc1	none (no result: bIAP inh, bIAP activator)
S=C(NCc1ccc(Cl)cc1)Nc1ccccc1Cl	none
CSc1nsc(SC)c1NC(=O)OCCc1ccccn1	mIAP block 41
Cc1ccc(NC(=O)c2ccccc2N(C)S(=O)(=O)c2ccccc2)c(C)c1	none
COc1ccc(CNC[C@@H](CCCCN(C)Cc2ccc(OC)cc2)N2C[C@H](c3ccccc3)N(CCc3ccc(Cl)c(Cl)c3)C(=O)C2=O)cc1	bIAP activator 6.6
COc1ccc(N=C2SC(C(=O)O)CC(=O)N2Cc2ccc(OC)c(OC)c2)cc1 (centres undefined)	none
O=C(Nc1ccccc1)Nc1nc(-c2ccccc2)cs1	none (no result: bIAP inh, bIAP activator)
COc1ccc2[nH]c3c(NCc4ccco4)ncnc3c2c1	none
O=C(O)CCCCCn1c(O)c(C=C2N=c3ccccc3=N2)sc1=S	mIAP block 40
CC(=O)Nc1ccc(C2=NN(c3ccccc3)C(c3cccs3)C2)cc1 (centres undefined)	mIAP activ 2.3
COc1cc(NC(=O)CN(c2cc(C)cc(C)c2)S(=O)(=O)c2c(C)noc2C)cc(OC)c1	mIAP activ 3
CC1CCCC(N2CCN(C(=O)c3ccc([N+](=O)[O-])cc3)CC2)C1 (centres undefined)	none (no result: bIAP inh, bIAP activator)
OCCN1CCN(CC(O)COc2ccc3ccccc3c2)CC1 (centres undefined)	bIAP activator 2.9
Cc1ccc(NC(=O)Nc2ccc3c(c2)N(C)C(=O)CS3)cc1C	mIAP activ 3.1
CCCCNC(=S)Nc1ccc(C(F)(F)F)cc1	mIAP activ 2.2
CCN(CC)S(=O)(=O)c1ccc(C)c(NC(=O)COC(=O)CN2C(=O)NC(C)(C)C2=O)c1	none (no result: bIAP inh, bIAP activator)
CCCCc1ccc(NC(=S)NCc2cccc(OC)c2)cc1	mIAP activ 2.5
CC(=O)Oc1ccc2c(C)c(CC(=O)N3CCN(C(=O)C4COc5ccccc5O4)CC3)c(=O)oc2c1C (centres undefined)	none (no result: bIAP inh, bIAP activator)
CN1CCN(S(=O)(=O)c2ccc(NC(=O)c3ccccc3F)cc2)CC1	none (no result: bIAP inh, bIAP activator)
O=C(CSc1nnc(-c2ccco2)o1)c1ccc(F)c(F)c1	none
CC(Cc1cccs1)NC(=S)Nc1ccccc1 (centres undefined)	none
O=C(NN1C(=O)/C(=C/c2cc([N+](=O)[O-])ccc2O)SC1=S)c1ccccc1O	mIAP block 51 (no result: bIAP inh, bIAP activator)
CCN(CC)c1ccc(S(=O)(=O)N2CCOCC2)cc1NC(=O)CNCc1ccccc1	none (no result: bIAP inh, bIAP activator)
O=S(=O)(c1ccc(NC(=S)NCCC(c2ccccc2)c2ccccc2)cc1)N1CCOCC1	mIAP activ 2.1
Cc1cc(N(C)C)ccc1N=Nc1ccc2ncccc2c1	hIAP inh 40.4 (no result: bIAP inh, bIAP activator)
O=C(Nc1cccc(Cl)c1)N1CCN(C2c3ccccc3-c3ccccc32)CC1	mIAP activ 2.1 (no result: bIAP inh, bIAP activator)
CCOc1cccc(/C=C2\NC(=S)N(c3ccccc3)C2=O)c1O	none (no result: bIAP inh, bIAP activator)
CCO[C@@H]1OC(C(=O)N2CCN(Cc3ccc4c(c3)OCO4)CC2)=C[C@H](c2cn(C(C)=O)c3ccccc23)[C@H]1CCCO	mIAP block 43
Cc1ccsc1C(=O)Nc1ccc2c(c1)OCCO2	bIAP activator 2.1
CCOc1ccc(CCNC(=O)CCNC(=O)c2ccc(Br)cc2)cc1OCC	none (no result: bIAP inh, bIAP activator)
C=C(C)c1cccc(C(C)(C)NC(=O)NCCCn2ccnc2)c1	bIAP activator 2.3
COc1ccc(-c2nn(-c3ccccc3)cc2C(=O)NCCCn2ccnc2)cc1	bIAP activator 2.3
CC(NC(=O)COc1ccc(S(=O)(=O)N2CCOCC2)cc1)c1ccccc1 (centres undefined)	none (no result: bIAP inh, bIAP activator)
COc1ccc(S(=O)(=O)N(C)C[C@H]2Oc3ccc(NC(=O)Cc4cn(C)c5ccccc45)cc3C(=O)N([C@@H](C)CO)C[C@@H]2C)cc1	none (no result: bIAP inh, bIAP activator)
COc1cc(/C=C2/CC/C(=C/c3ccc(O)c(OC)c3)C2=O)ccc1O	none (no result: bIAP inh, bIAP activator)
COc1cccc(C(=O)N2CCN(S(C)(=O)=O)CC2)c1	none
Cn1nc(OC(=O)Nc2ccccc2)cc1C(F)(F)F	none
Cc1ccc(NC(=O)C2CCC(=O)N2)cc1C (centres undefined)	none
